# Screening results: PubChem BioAssay, several laboratories
# A selection: hits, their analogues and other compounds. The true share with any hit is near 6.8%.
# HCV core dimer = blocks dimerization of HCV core protein; inhibition, % at 5 µM; TR-FRET GST/Flag-core106 dimerization, 1536-well; 0.33% of 300,000 active; AID 1899;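 active = inhibition above the mean of all tested compounds plus 3 SD, set per screening campaign, cut at about 45% in these data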
#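 System: GST/Flag-tagged HCV core106 proteins. Incubation: compound-protein-antibody incubation 4 h at 22.5 °C. Technique: HTRF with 340 nm excitation, 617/671 nm emission. Medium: KF-containing HEPES buffer, pH 7.45, DTT, CHAPS, BSA. Read-out: inhibition (%) from 671 over 617 nm ratio. Also added: Eu(K)-anti-GST 90 ng/mL plus XL665-anti-Flag 1 µg/mL.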
# HSF1 inh = HSF1 inhibition; NIH3T3-HGL HSE-luciferase, MG132-induced, luminescence 8 h; hits give low values; activity change, negative = inhibition, % at 7.5 µM (by protocol); 0.77% of 300,000 active;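 active = more than half of replicate wells show activity change below -50%, luminescence cut by over half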;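 also: luciferase reports HSF-1 transcriptional activity via heat shock element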
# ALR H2O2 inh = blocks human ALR sulfhydryl oxidase activity | 3.8% of 290,000 active | P55789 | purified ALR, DTT oxidation, H2O2 HRP-luminol luminescence | inhibition, % (concentration not given with the values) | AID 485317;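 active = mean replicate inhibition above about 79%, with every replicate also reaching it, limit read from the data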
# Target sequence (P55789 whole entry, looked up): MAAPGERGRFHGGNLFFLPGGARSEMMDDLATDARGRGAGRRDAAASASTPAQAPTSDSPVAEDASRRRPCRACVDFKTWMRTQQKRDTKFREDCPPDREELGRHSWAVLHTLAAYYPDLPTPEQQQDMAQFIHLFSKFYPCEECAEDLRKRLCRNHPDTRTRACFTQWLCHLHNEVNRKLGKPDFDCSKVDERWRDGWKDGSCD
# AI-2 QS mod = Vibrio harveyi AI-2 quorum sensing modulation | Vibrio harveyi JMH597 AI-2 luminescence/OD600 ratio, 9 h; hits give low values; strain lacks LuxN and CqsS sensors; 0 = neutral-control median | activity change, % at 7.5 µM | 0.4% of 300,000 active | AID 2094; in the data active = activity change below about -75%, passing the limit was not always enough;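 also: luminescence divided by OD600 gain over 9 h not by final OD600 alone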
# HSF-1 act = increases HSF-1 driven luciferase reporter signal. AID 504408. activation, % at 9 µM. 1.7% of 300,000 active. NIH3T3-HGL HSF-1 luciferase reporter, MG132, 8 h; 100% = twice DMSO control signal;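 active = mean replicate activation of at least 50% with a set share of replicates each reaching 50%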
# PHOSPHO1 block = PHOSPHO1 (human) inhibition. recombinant PHOSPHO1, absorbance phosphatase assay. inhibition, % at 13.3 µM. 1.1% of 290,000 active; in the data active = inhibition above about 60%
# Target sequence (Q8TCT1 whole entry, looked up): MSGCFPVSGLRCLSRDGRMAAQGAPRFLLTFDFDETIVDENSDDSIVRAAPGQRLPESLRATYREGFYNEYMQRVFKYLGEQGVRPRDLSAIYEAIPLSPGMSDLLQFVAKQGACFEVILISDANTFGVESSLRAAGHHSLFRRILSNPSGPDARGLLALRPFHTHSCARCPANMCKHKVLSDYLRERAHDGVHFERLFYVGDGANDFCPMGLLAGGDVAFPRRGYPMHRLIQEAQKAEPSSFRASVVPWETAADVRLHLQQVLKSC
# Hits are given with their value; 0 = inactive; - = not tested or not shown.
SMILES,HCV core dimer,HSF1 inh,ALR H2O2 inh,AI-2 QS mod,HSF-1 act,PHOSPHO1 block
C=CCOc1ccc(CNc2ccc3[nH]c(=O)[nH]c3c2)cc1OC,-,-,-,-,-,0
Cc1ccccc1Oc1cc(-n2ncc(Cl)c(Cl)c2=O)ncn1,0,-,97,-,-,0
Cc1cc(C)nc(SCc2cn3cc(Cl)ccc3n2)n1,0,0,0,0,64,0
Cc1nn(-c2ccc(C(=O)NCC(c3ccco3)N3CCCC3)cc2)c(C)c1Cl (configuration not stated),-,-,0,-,-,-
COc1cc(C(=O)N/N=C2\CCS(=O)(=O)c3ccc(F)cc32)cc(OC)c1OC,0,0,-,0,0,0
O=c1cc(-c2ccccc2)cc(-c2ccccc2)n1O,0,0,98.0,-82.1,0,-
CC1=C(C(=O)OCC(C)C)C(c2ccsc2)C2=C(CCCC2=O)N1 (configuration not stated),0,0,0,0,0,0
Cc1[nH][nH]c(=O)c1C(c1ccc(-c2cccc(Cl)c2)o1)c1c(C)[nH][nH]c1=O,0,0,0,0,0,0
O=C(NC1CCCC1)C(c1ccc(F)cc1)N(Cc1ccccc1Cl)C(=O)CCl (configuration not stated),0,0,0,0,0,0
Cc1ccc(-c2n[nH]c(=S)n2/N=C/c2cccn2C)cc1,0,0,0,0,0,0
COc1cccc(CNC(=O)CN2C(=O)COc3ccc(S(=O)(=O)N4CCOCC4)cc32)c1,0,0,0,0,0,0
CCOC(=O)c1ccc(CN2C(=O)c3ccccc3S2(=O)=O)cc1,0,0,0,0,0,0
COc1ccc(Cc2nc3ccc(C(=O)NCC4COCCO4)cc3o2)cc1OC (configuration not stated),0,0,0,0,0,0
CCc1ccc(CNc2ccc3c(c2)ncn3C(C)(C)C)cc1,0,0,0,0,0,0
O=C(NNC(=O)C12CC3CC(CC(C3)C1)C2)[C@@H]1C[C@H]1c1ccccc1,0,0,0,0,0,0
COc1ccc(NC(=O)CSc2nc(O)cc(=O)n2-c2ccccc2)cc1,-,0,99,0,0,0
Nc1ccc(Nc2ccccc2)c(S(=O)(=O)O)c1,0,0,-,0,0,0
Cc1[nH][nH]c(=O)c1C(c1ccc(-c2ccc(Cl)cc2Cl)o1)c1c(C)[nH][nH]c1=O,-,-,-,-,-,64
CC(=O)Nc1cccc(NC(=O)CSc2ncc(-c3ccc(Cl)cc3)n2Cc2ccco2)c1,0,0,92,-,0,0
O=C(COc1ccc(F)cc1Br)N1CCN(c2ncccn2)CC1,0,0,0,0,0,0
C=CCn1c(SCc2n[nH]c(=S)n2-c2ccccc2)nnc1-c1ccccc1,0,0,0,0,0,0
Cc1ccc(NC(=O)/C(C#N)=N/Nc2ccc(C(=O)O)cc2)c(C)c1,0,0,76,0,0,0
CCCc1cc(C(=O)Nc2ccc(OC)cc2[N+](=O)[O-])cs1,-,0,-,0,0,-
CN(c1nnc(N)s1)C1CCCCC1,0,0,99.3,0,0,0
CCN(CCCNS(=O)(=O)c1ccc2c(c1)oc(=O)n2C)c1cccc(C)c1,0,-,97,-,-,0
SMILES,HCV core dimer,HSF1 inh,ALR H2O2 inh,AI-2 QS mod,HSF-1 act,PHOSPHO1 block
CNC(=O)c1cc(OCC(F)(F)F)ccc1OCC(F)(F)F,0,0,-,0,0,61
CC1CN(S(=O)(=O)c2cccc(C(=O)OCC(=O)Nc3ccc4c(c3)OCO4)c2)CC(C)O1 (configuration not stated),0,-,0,-,-,62
COCCN1Cc2cccc(C(=O)Nc3c(C)cc(C)cc3C)c2C1=O,0,0,0,0,0,0
Cc1ccc(SCC(=O)c2cc(C)c(O)c(C)c2)cc1,0,0,0,0,0,-
O=C(CSCc1ccccc1)N1CCN(S(=O)(=O)c2ccc(F)cc2)CC1,0,0,0,0,0,0
O=C(N/N=C/c1ccc(OC(=O)c2ccccc2)c([N+](=O)[O-])c1)c1ccc(O)cc1,0,0,94.0,0,0,0
COc1ccc2c(c1OC)C(=O)N1C2SC(C)(C)[C@H]1C(=O)NC1CC1 (some centres not stated),0,0,0,0,0,0
O=S(=O)(c1ccc(-c2ccon2)s1)N1CCN(CCN2CCOCC2)CC1,0,0,0,0,0,0
CC(=O)Nc1cccc(NC(=O)CSc2ncc(C(=O)Nc3ccc(F)cc3)c(=O)n2C)c1,0,0,99,0,0,-
O=C(O)COCC(=O)Nc1ccc(-n2nc(C(F)(F)F)cc2-c2cccs2)cc1,0,0,0,0,0,0
CSc1nc(-c2ccco2)nn1C(=O)c1ccc(C)cc1,0,0,97,0,0,0
O=C(CN(CCc1ccccc1)C(=O)c1csnn1)NC1CCCC1,0,0,0,0,0,0
CC(NC(=O)CCNC(=O)c1ccc(Br)cc1)c1ccc(-n2ccnc2)cc1 (configuration not stated),0,0,0,0,0,-
CCn1c(-c2ccc(C)cc2)n[nH]c1=S,0,0,0,0,0,100
O=C1NC(=S)S/C1=C\c1cc2ccccc2nc1N1CCCCC1,0,0,97,0,0,0
CCCS(=O)(=O)c1cnc(C2COc3ccccc3O2)nc1N (configuration not stated),0,-80.1,0,0,0,-
CS(=O)(=O)/C(C#N)=C\c1cnc(S(=O)(=O)c2ccccc2)s1,0,0,0,0,0,-
Cc1oc(-c2ccc(Cl)cc2)nc1CN1CCCC(C(=O)NCc2cccnc2)C1 (configuration not stated),0,0,0,0,0,0
C=C(C(=O)O)C1CCC2(C)CCCC(C)(O)C2C1 (configuration not stated),0,0,0,0,0,0
Cc1ccc(C(=O)NC(=S)NNS(=O)(=O)c2ccccc2)cc1,0,0,98,0,0,62
NC(=O)C1CCN(c2nc3c(S(=O)(=O)c4ccccc4)nnn3c3ccccc23)CC1,0,0,0,0,0,0
Cc1cc(=O)oc(C)c1C(=O)NCc1ccccc1,0,0,0,0,0,0
Cc1cc(/C=C(/C#N)c2nc3ccccc3[nH]2)c(C)n1-c1cccc([N+](=O)[O-])c1,0,0,0,0,0,0
Cn1nc(-c2ccc(Cl)cc2)c2cc(C(=O)NCCN3CCOCC3)sc21,0,0,93,0,0,0
CCN(CC)c1ccc(/C=N/N2CCN(c3ccccn3)CC2)cc1,0,0,0,0,0,0
CCOc1ccc(S(=O)(=O)c2c[nH]c3ccccc3c2=O)cc1,0,0,0,-85,0,0
O=C(NCSc1ccccc1)c1ccccc1,0,0,0,0,0,-
COCCNc1nc(-c2ccc(OC)cc2)c(-c2ccc(OC)cc2)s1,0,0,94,0,0,0
